Assay results collected from several papers.
Each line is one published result; the experiments were not run side by side.
Target: Cytoplasmic tyrosine-protein kinase BMX (BMX, Homo sapiens, UniProt P51813)

For `C[C@@H](N)[C@H]1CC[C@H](C(=O)Nc2ccncc2)CC1`, the remaining activity was 91.2% (enzyme activity; inhibitor; 0.5 µM).
For `Cn1c2c(Cl)c(Cl)ccc2c2cc[nH]c(=O)c21`, the ΔTm was 0 °C (thermal stability; DSF; 10 µM).
With `Fc1ccc(-c2nc3n(c2-c2ccncc2)CCS3)cc1` the remaining activity was 104% (enzyme activity; inhibitor; 0.5 µM).
With `CN(c1ccnc(CNc2nc(Nc3ccc4c(c3)CC(=O)N4)ncc2C(F)(F)F)n1)S(C)(=O)=O` the remaining binding was 80% (cell-free assay; competition with immobilised ligand; 1 µM).
The ΔTm of `CCC1(CC)NC(=O)c2c(c3ccc(Cl)c(Cl)c3n2C)C1C#N` (centres unmarked) is reported as 0.1 °C (thermal stability; DSF; 10 µM).
`Cc1ccc(Nc2nccc(N(C)c3ccc4c(C)n(C)nc4c3)n2)cc1S(N)(=O)=O` has an inhibition of 8% (enzyme activity; inhibitor; 0.3 µM).
With `Cn1c2c(c3ccc(Cl)c(Cl)c31)C(C#N)C1(CCOCC1)NC2=O` (centres unmarked) the ΔTm was -0.3 °C (thermal stability; DSF; 10 µM).
`Cc1nccc(COC(=O)N2C[C@@H]3[C@@H](CNC(=O)c4ccc5[nH]nnc5c4)[C@@H]3C2)n1` has a remaining binding of 88% (cell-free assay; competition with immobilised ligand; 1 µM).
`O=C1c2ccccc2-c2n[nH]c3cccc1c23` gave an activity vs control of 90.8% (enzyme activity; inhibitor; 0.5 µM).
The remaining binding of `CCOC(=O)c1cc2cc(-c3cc(C(=O)NCc4ccc(C(=O)O)cc4)nn3C)ccc2[nH]1` is reported as 82% (cell-free assay; competition with immobilised ligand; 0.1 µM).
`O=c1cc(-c2cccc3c2Sc2ccccc2S3)oc(N2CCOCC2)c1` gave a remaining activity of 112% (enzyme activity; inhibitor; 0.5 µM).
For `CC/C(=N\NC(=O)NCc1cccc(O)c1)c1ccc(O)c(C)c1O`, the inhibition was 3% (enzyme activity; inhibitor; 0.1 µM).
For `O=C(Nc1ccc(Oc2ccc(F)cc2)cc1)N1CCc2ncccc2[C@H]1c1ccc(F)cc1`, the remaining binding was 100% (cell-free assay; competition with immobilised ligand; 1 µM).
`Cn1c2c(Cl)c(Cl)ccc2c2cn[nH]c(=O)c21` has a ΔTm of 0.4 °C (thermal stability; DSF; 10 µM).
With `O=C(NCc1ncc(C(F)(F)F)cc1Cl)c1ccc2c(c1)C1(CCS(=O)(=O)CC1)[C@H](C1CC1)N2S(=O)(=O)c1ccc(F)cc1` the remaining binding was 100% (cell-free assay; competition with immobilised ligand; 1 µM).
With `Cn1c2c(c3ccc(Cl)c(Cl)c31)C(C#N)C1(CCCCC1)NC2=O` (racemic) the ΔTm was 0.1 °C (thermal stability; DSF; 10 µM).
The inhibition of `Cn1cncc1C1=CN(c2ncnc3[nH]cnc23)CCS1` is reported as 40% (enzyme activity; inhibitor; radiometric; 2 µM).
For `COc1cc2ncnc(Nc3ccc(Oc4ccccc4)c(C)c3C)c2cc1OC`, the inhibition was 1% (enzyme activity; inhibitor; 1 µM).
With `CNc1cc2c(Nc3cccc(Br)c3)ncnc2cn1` the remaining activity was 93.9% (enzyme activity; inhibitor; 0.5 µM).
With `C=CC(=O)Nc1cc(Nc2nccc(Nc3cc(Cl)c(F)cc3C(C)(C)O)n2)c(OC)cc1N1CC[C@@H](N(C)C)C1` the inhibition was 80% (enzyme activity; inhibitor; 1 µM).
The inhibition of `CNC(=O)c1cc(Oc2ccc(NC(=O)Nc3ccc(Cl)c(C(F)(F)F)c3)cc2)ccn1` is reported as -3% (enzyme activity; inhibitor; 0.3 µM).
With `FC(F)(F)c1ccc2c(c1)nc(-c1cccnc1)n2C1CC1` the remaining binding was 100% (cell-free assay; competition with immobilised ligand; 1 µM).
The inhibition of `CN(C)C1CCN(CC#Cc2nn(C3CCCC3)c3nc(NCc4ccccc4)ncc23)C1` (centres unmarked) is reported as 11% (enzyme activity; inhibitor; FRET; 0.1 µM).
For `CNc1cccc2cc(C(=O)Nc3ccc(C(=O)O)cc3)c(=O)[nH]c12`, the inhibition was 9.1% (enzyme activity; inhibitor; 10 µM).
`O=C1Nc2ccc(Cl)cc2C1=Cc1cc(Cl)c(O)c(Cl)c1` has a remaining signal of 94.8% (cell-free assay; 0.5 µM).
`Cc1nc(N2CC[C@@H](O)C2)ncc1-c1cc(C(F)(F)F)cc2[nH]ncc12` gave a remaining binding of 100% (cell-free assay; competition with immobilised ligand; 1 µM).
The remaining signal of `C#Cc1cccc(Nc2ncnc3cc(OCCOC)c(OCCOC)cc23)c1` is reported as 100% (cell-free assay; 0.5 µM).
`Cc1ccc(NC(=O)c2ccc(C)c(C(F)(F)F)c2)cc1C#Cc1nn(C2CCC(O)CC2)c2ncnc(N)c12` (centres unmarked) has a remaining signal of -1% (cell-free assay; 10 µM).
The remaining binding of `CS(=O)(=O)c1cc(C2(NC(=O)c3cncc4c3cnn4-c3ccc(F)cc3)CC2)ccn1` is reported as 100% (cell-free assay; competition with immobilised ligand; 1 µM).
With `Cc1cc(NC(=O)c2cccc3cc(-c4cccc5[nH]nc(N)c45)ccc23)ccc1F` the activity vs control was 108% (enzyme activity; inhibitor; 0.1 µM).
`Nc1[nH]nc2nnc(-c3c(-c4ccccc4)nn4ccccc34)cc12` has a remaining activity of 84.4% (enzyme activity; inhibitor; 0.5 µM).
`CCN(CC)CCNC(=O)c1c(C)[nH]c(/C=C2\C(=O)Nc3ccc(F)cc32)c1C` gave an inhibition of 41% (enzyme activity; inhibitor; 10 µM).
